Test results published in ChEMBL document CHEMBL3822433, “Discovery of N-(3-fluoro-4-methylsulfonamidomethylphenyl)urea as a potent TRPV1 antagonistic template” (Bioorg Med Chem Lett, 2016).

What was measured:
Type in all cases: cell-based
[1] = target: T1, Transient receptor potential cation channel subfamily V member 1 (Homo sapiens, UniProt Q8NER1); assay: Displacement of [3H]-resiniferatoxin from human TRPV1 expressed in CHO cells incubated for 60 mins by scintillation counting analysis
In short: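 Competition binding against [3H]-resiniferatoxin using human TRPV1 heterologously expressed in CHO cells; Ki reported. Mean ± SEM of at least three experiments.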

[2] = target: T1, Transient receptor potential cation channel subfamily V member 1; assay: Agonist activity at human TRPV1 expressed in CHO cells assessed as 45Ca2+ uptake incubated for 5 mins by liquid scintillation counting analysis
In short: (§1)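 Human TRPV1 heterologously expressed in CHO cells; 45Ca2+ uptake measured. Maximal response defined with saturating capsaicin (1 μM). Mean ± SEM of at least three experiments. Where shown, % agonism refers to test concentrations of 3–30 μM.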

[3] = target: T1, Transient receptor potential cation channel subfamily V member 1; assay: Antagonist activity at human TRPV1 expressed in CHO cells assessed as inhibition of capsaicin-induced 45Ca2+ uptake incubated for 5 mins by liquid scintillation counting analysis
[4] = target: T1, Transient receptor potential cation channel subfamily V member 1; assay: Antagonist activity at human TRPV1 expressed in CHO cells assessed as inhibition of capsaicin-induced 45Ca2+ uptake at 3 to 30 uM incubated for 5 mins by liquid scintillation counting analysis
[5] = target: T1, Transient receptor potential cation channel subfamily V member 1; assay: Agonist activity at human TRPV1 expressed in CHO cells assessed as 45Ca2+ uptake at 3 to 30 uM incubated for 5 mins by liquid scintillation counting analysis; in short: as §1
[6] = target: T1, Transient receptor potential cation channel subfamily V member 1; assay: Antagonist activity at human TRPV1 expressed in CHO cells assessed as inhibition of capsaicin-induced 45Ca2+ uptake preincubated for 30 mins prior to capsaicin challenge measured after 5 mins by liquid scintillation counting analysis
In short: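 CHO cells heterologously expressing human TRPV1 were given a 30 min pre-incubation with antagonist before challenge with capsaicin (30 nM). Capsaicin-stimulated 45Ca2+ uptake was read out, and Ki(ant) was derived from dose-dependent inhibition, allowing for competition with capsaicin. Values are mean ± SEM, with n ≥ 3 experiments.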

[7] = target: T1, Transient receptor potential cation channel subfamily V member 1; assay: Antagonist activity at human TRPV1 expressed in CHO cells assessed as inhibition of capsaicin-induced 45Ca2+ uptake preincubated for 15 mins prior to capsaicin challenge measured after 5 mins by liquid scintillation counting analysis
In short: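 Human TRPV1 heterologously expressed in CHO cells; cells pre-incubated with antagonist for 15 min, then challenged with capsaicin (30 nM) and 45Ca2+ uptake measured. Dose-dependent inhibition was used to derive Ki(ant), correcting for capsaicin–antagonist competition. Values are mean ± SEM of at least three experiments.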

T1 sequence (Q8NER1 whole entry): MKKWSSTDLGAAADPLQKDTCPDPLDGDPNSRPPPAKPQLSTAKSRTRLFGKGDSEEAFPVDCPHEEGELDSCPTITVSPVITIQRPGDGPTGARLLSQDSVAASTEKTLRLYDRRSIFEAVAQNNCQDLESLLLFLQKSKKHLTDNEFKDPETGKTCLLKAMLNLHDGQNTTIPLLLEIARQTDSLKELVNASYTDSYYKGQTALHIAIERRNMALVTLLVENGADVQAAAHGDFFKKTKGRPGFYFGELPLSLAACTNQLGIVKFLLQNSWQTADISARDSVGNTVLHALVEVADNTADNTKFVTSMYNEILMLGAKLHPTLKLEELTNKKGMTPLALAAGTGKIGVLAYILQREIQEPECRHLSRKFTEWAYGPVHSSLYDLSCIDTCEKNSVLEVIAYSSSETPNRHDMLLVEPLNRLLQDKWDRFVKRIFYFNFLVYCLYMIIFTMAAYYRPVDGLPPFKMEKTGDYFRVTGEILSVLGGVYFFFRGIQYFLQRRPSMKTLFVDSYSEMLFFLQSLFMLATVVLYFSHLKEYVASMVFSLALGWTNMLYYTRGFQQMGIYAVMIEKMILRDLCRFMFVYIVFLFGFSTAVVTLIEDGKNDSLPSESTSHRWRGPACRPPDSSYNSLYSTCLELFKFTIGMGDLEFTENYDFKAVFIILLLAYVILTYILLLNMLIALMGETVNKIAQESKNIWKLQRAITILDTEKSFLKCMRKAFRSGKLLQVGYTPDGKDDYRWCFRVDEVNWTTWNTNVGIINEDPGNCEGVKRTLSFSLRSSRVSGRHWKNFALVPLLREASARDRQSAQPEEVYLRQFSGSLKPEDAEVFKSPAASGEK

Compound | Ki [1] [nM] | EC50 [2] | Ki [3] [nM] | inhibition [4] [%] | Activity [5] [%] | Ki [6] [nM] | Ki [7] [nM]
CC1CCN(c2nc(C(F)(F)F)ccc2CNC(=O)Nc2ccc(NS(C)(=O)=O)c(F)c2)CC1 | 83 | Not Active | 149 |  |  |  | 
CC1CCN(c2nc(C(F)(F)F)ccc2CNC(=O)NCc2ccc(CNS(C)(=O)=O)c(F)c2)CC1 | 410 | Not Active | 199 |  |  |  | 
CC1CCN(c2nc(C(F)(F)F)ccc2CNC(=O)[C@@H](C)c2ccc(NS(C)(=O)=O)c(F)c2)CC1 |  | Not Active |  |  |  |  | 
CC1CCN(c2nc(C(F)(F)F)ccc2CNC(=O)Nc2ccc(CNS(C)(=O)=O)c(F)c2)CC1 | 6.77 | Not Active | 12.5 |  |  |  | 
CC1CCN(c2nc(C(F)(F)F)ccc2CNC(=O)C(C)c2ccc(CNS(C)(=O)=O)c(F)c2)CC1 (stereo unspecified) | 230 | Not Active | 27.6 |  |  |  | 
CC1CCN(c2nc(C(F)(F)F)ccc2CNC(=O)N(C)c2ccc(NS(C)(=O)=O)c(F)c2)CC1 | 1160 | Not Active | 59 |  |  |  | 
CC1CCN(c2nc(C(F)(F)F)ccc2CNC(=O)C(C)c2ccc(NS(C)(=O)=O)c(F)c2)CC1 (stereo unspecified) |  | Not Active |  |  |  |  | 
CC1CCN(c2nc(C(F)(F)F)ccc2CCNC(=O)C(C)c2ccc(NS(C)(=O)=O)c(F)c2)CC1 (stereo unspecified) | 54 | Not Active | 95 |  |  |  | 
CC1CCN(c2nc(C(F)(F)F)ccc2CNC(=O)NCc2ccc(NS(C)(=O)=O)c(F)c2)CC1 |  | Not Active |  |  |  |  | 
CC1CCN(c2nc(C(F)(F)F)ccc2CCNC(=O)Nc2ccc(NS(C)(=O)=O)c(F)c2)CC1 | 210 |  |  | 49 | 29 |  | 
CC1CCN(c2nc(C(F)(F)F)ccc2CNC(=O)NC(C)c2ccc(NS(C)(=O)=O)c(F)c2)CC1 (stereo unspecified) | 31.6 | Not Active | 28.1 |  |  |  | 
Cc1cccc(N(C(=O)NCc2ccc(C(F)(F)F)nc2N2CCC(C)CC2)c2ccc(NS(C)(=O)=O)c(F)c2)c1 | 490 | Not Active |  |  |  | 860 | 2200
